Assays:
[1] = Chemical stability of the compound assessed as compound remaining after 24 hrs PBS buffer by HPLC analysis at pH 5.5; assay type: physicochemical; details: read-out: Activity
In short: (§1)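 Drug at 50 mg/liter initial concentration incubated 24 h at 37°C in buffered medium at pH 7.4 or 5.5. Remaining drug measured by HPLC signal disappearance; mobile phase 25 mM phosphate buffer pH 6.7 with acetonitrile (75:25).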

THP-1 = assay: Ratio of intracellular to extracellular drug level in human THP1 cells at 250 mg/L after 24 hrs; assay type: ADME, cell-based; details: thp-1, 24 h
In short: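 THP-1 cells incubated 24 h at 250 mg/liter extracellular drug. Cell lysates assayed microbiologically with MSSA ATCC 25923; content expressed per mg total protein. Cellular/extracellular ratio calculated assuming cell volume of 5 μl per mg protein.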

[2] = Chemical stability of the compound assessed as compound remaining after 24 hrs in PBS buffer by HPLC analysis at pH 7.4; assay type: physicochemical; details: read-out: Activity; in short: as §1

C[C@@H](O)[C@H]1C(=O)N2C(C(=O)O)=C(SCCN=CN)C[C@H]12 [IMIPENEM ANHYDROUS]
remaining at 24 h [1]: 30.5%
Ratio (THP-1): 0.05
remaining at 24 h [2]: 39.3%

C[C@@H](O)[C@H]1C(=O)N2C(C(=O)O)=C(S[C@@H]3CN[C@H](C(=O)N(C)C)C3)[C@H](C)[C@H]12 [MEROPENEM]
remaining at 24 h [1]: 40.3%
Ratio (THP-1): 0.2
remaining at 24 h [2]: 49.3%

Cc1onc(-c2ccccc2)c1C(=O)N[C@@H]1C(=O)N2[C@@H]1SC(C)(C)[C@@H]2C(=O)O [OXACILLIN]
remaining at 24 h [1]: 91.8%
Ratio (THP-1): 0.2
remaining at 24 h [2]: 94.2%
